Data published in ChEMBL document CHEMBL1146016, “Synthesis and structure-activity relationships of 3,4-diaminocyclobut-3-ene-1,2-dione CXCR2 antagonists” (Bioorg Med Chem Lett, 2006).
pIC50: −log10 of the molar value.

Assays:
[1] = target: T1, C-X-C chemokine receptor type 2 (Homo sapiens, UniProt P25025); assay: Displacement of [125I]IL8 from human CXCR2 expressed in CHO cells; assay type: cell-based
T1 sequence (P25025 whole entry): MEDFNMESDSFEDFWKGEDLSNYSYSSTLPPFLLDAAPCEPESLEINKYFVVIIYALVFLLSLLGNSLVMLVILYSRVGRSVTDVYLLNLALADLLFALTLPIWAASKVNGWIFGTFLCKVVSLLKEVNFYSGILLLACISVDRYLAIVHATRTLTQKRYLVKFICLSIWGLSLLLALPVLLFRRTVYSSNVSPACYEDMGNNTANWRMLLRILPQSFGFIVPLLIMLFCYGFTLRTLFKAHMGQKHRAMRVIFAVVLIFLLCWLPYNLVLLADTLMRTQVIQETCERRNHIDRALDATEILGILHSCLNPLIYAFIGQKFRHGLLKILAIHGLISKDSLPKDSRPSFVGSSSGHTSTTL

[2] = Metabolic stability in human liver microsome after 30 min at 37 degreeC; assay type: ADME; details: liver microsomes, read-out: Stability
Method in brief: (§1)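 Liver microsomes (human or rat) incubated with compound at 1 µM final for 30 min at 37 °C in 100 mM potassium phosphate pH 7.4 with 1 mM β-NADPH; reported as percent parent remaining; means ± SD of two or more measurements.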

[3] = Permeability across Caco-2 cell membrane; assay type: ADME, cell-based; details: human
Method in brief: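 Caco-2 monolayers in a commercial HTS Caco-2 system run per kit instructions; apicalto-basolateral apparent permeability (nm/s), binned as low or high predicted absorption; means ± SD of two or more measurements.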

[4] = Metabolic stability in rat liver microsome after 30 min at 37 degreeC; assay type: ADME; details: liver microsomes, read-out: Stability; method in brief: as §1

CN(C)C(=O)c1cccc(/N=c2\c(O)c(O)\c2=N/CCc2ccccc2)c1O
pIC50 [1]: 6.03

CN(C)C(=O)c1cccc(/N=c2\c(O)c(O)\c2=N/C2CCCC2)c1O
remaining at 0.5 h [2]: 72%
Papp [3]: 10.1 ×10⁻⁶ cm/s
pIC50 [1]: 8.10
remaining at 0.5 h [4]: 56%

CN(C)C(=O)c1cccc(/N=c2\c(O)c(O)\c2=N/C2CCCCC2)c1O
pIC50 [1]: 8.00

CN(C)C(=O)c1cc(Cl)cc(/N=c2\c(O)c(O)\c2=N/c2ccccc2)c1O
pIC50 [1]: 8.70

CN(C)C(=O)c1cccc(/N=c2\c(O)c(O)\c2=N/C(C)(C)C)c1O
pIC50 [1]: 7.85

CN(C)C(=O)c1cccc(/N=c2\c(O)c(O)\c2=N/c2ccccc2)c1O
remaining at 0.5 h [2]: 64%
Papp [3]: 2.4 ×10⁻⁶ cm/s
pIC50 [1]: 8.70
remaining at 0.5 h [4]: 67%

CN(C)C(=O)c1cccc(/N=c2\c(O)c(O)\c2=N/[C@@H]2CCc3ccccc32)c1O
pIC50 [1]: 6.26

O=c1c(O)c(Nc2ccc([N+](=O)[O-])cc2O)/c1=N/c1ccccc1
pIC50 [1]: 7.44

CN(C)C(=O)c1cccc(/N=c2\c(O)c(O)\c2=N/C2CCOCC2)c1O
pIC50 [1]: 6.77

O=c1c(O)c(Nc2cc([N+](=O)[O-])ccc2O)/c1=N/c1ccccc1
pIC50 [1]: 7.25

N#Cc1ccc(O)c(Nc2c(O)c(=O)/c2=N\c2ccccc2)c1
pIC50 [1]: 7.13

CN(C)C(=O)c1cccc(/N=c2/c(N(C)c3ccccc3)c(O)c2=O)c1O
pIC50 [1]: 5.14

CN(c1ccccc1O)c1c(Nc2ccccc2)c(=O)c1=O
pIC50 [1]: 4.54

CCC(CC)/N=c1\c(O)c(O)\c1=N/c1cccc(C(=O)N(C)C)c1O
remaining at 0.5 h [2]: 82%
Papp [3]: 12 ×10⁻⁶ cm/s
remaining at 0.5 h [4]: 75%

CC(C)/N=c1\c(O)c(O)\c1=N/c1cccc(C(=O)N(C)C)c1O
pIC50 [1]: 8.00

NC(=O)c1cccc(/N=c2\c(O)c(O)\c2=N/c2ccccc2)c1O
pIC50 [1]: 7.47

CCNC(=O)c1cccc(/N=c2\c(O)c(O)\c2=N/c2ccccc2)c1O
pIC50 [1]: 7.19

O=c1c(O)c(Nc2ccc([N+](=O)[O-])cc2)/c1=N/c1ccccc1
pIC50 [1]: 5.07

O=C(NCc1ccccc1)c1cccc(Nc2c(O)c(=O)/c2=N\c2ccccc2)c1O
pIC50 [1]: 6.86

N#Cc1ccc(Nc2c(O)c(=O)/c2=N\c2ccccc2)c(O)c1
pIC50 [1]: 8.52

CNC(=O)c1cccc(/N=c2\c(O)c(O)\c2=N/c2ccccc2)c1O
pIC50 [1]: 7.66

COC(=O)c1cccc(/N=c2\c(O)c(O)\c2=N/c2ccccc2)c1O
pIC50 [1]: 7.28

O=c1c(O)c(Nc2ccccc2)/c1=N/c1ccccc1O
pIC50 [1]: 6.32

CN(C)C(=O)c1cccc(/N=c2\c(O)c(O)\c2=N/Cc2ccco2)c1O
pIC50 [1]: 7.39

O=C(O)c1cccc(/N=c2\c(O)c(O)\c2=N/c2ccccc2)c1O
pIC50 [1]: 6.00

O=C(O)c1ccc(/N=c2\c(O)c(O)\c2=N/c2ccccc2)c(O)c1
pIC50 [1]: 5.51
